Measured values from ChEMBL document CHEMBL4396899, “Synthesis of N-hydroxycinnamoyl amide derivatives and evaluation of their anti-oxidative and anti-tyrosinase activities” (Bioorg Med Chem, 2019).
Calls of active or inactive are those of the source. The calls are words filed in the database; no cut-off is given here.

Key:
[1] = Antioxidant activity assessed as hydroxyl radical scavenging activity incubated for 1 hr by spectrophotometric analysis; assay type: functional
How it was run: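 Phenanthroline (0.75 mM in ethanol), 0.2 M phosphate buffer pH 7.4, sample in DMSO and 0.75 mM FeSO4 (1 mL each) mixed, then 1 mL 0.01% H2O2 added. Incubated 1 h at 37 °C in a water bath, absorbance read at 536 nm. Triplicate; IC50 (mM) by regression interpolation.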

[2] = Antioxidant activity assessed as DPPH free radical scavenging activity incubated for 30 mins in dark condition by spectrophotometric analysis; assay type: functional
How it was run: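 Test samples dissolved in absolute ethanol at a range of concentrations; 1 mL mixed with 1 mL 0.2 mM DPPH in ethanol, kept in the dark 30 min, absorbance read at 517 nm against an ethanol blank. L-ascorbic acid as positive control. Triplicate measurements; IC50 taken from the dose-response curve by linear regression interpolation.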

[3] = target: T1, Tyrosinase (Agaricus bisporus) (UniProt O42713); assay: Inhibition of mushroom tyrosinase at 1 g/L using […] as substrate measured after 30 mins
T1 sequence (whole entry): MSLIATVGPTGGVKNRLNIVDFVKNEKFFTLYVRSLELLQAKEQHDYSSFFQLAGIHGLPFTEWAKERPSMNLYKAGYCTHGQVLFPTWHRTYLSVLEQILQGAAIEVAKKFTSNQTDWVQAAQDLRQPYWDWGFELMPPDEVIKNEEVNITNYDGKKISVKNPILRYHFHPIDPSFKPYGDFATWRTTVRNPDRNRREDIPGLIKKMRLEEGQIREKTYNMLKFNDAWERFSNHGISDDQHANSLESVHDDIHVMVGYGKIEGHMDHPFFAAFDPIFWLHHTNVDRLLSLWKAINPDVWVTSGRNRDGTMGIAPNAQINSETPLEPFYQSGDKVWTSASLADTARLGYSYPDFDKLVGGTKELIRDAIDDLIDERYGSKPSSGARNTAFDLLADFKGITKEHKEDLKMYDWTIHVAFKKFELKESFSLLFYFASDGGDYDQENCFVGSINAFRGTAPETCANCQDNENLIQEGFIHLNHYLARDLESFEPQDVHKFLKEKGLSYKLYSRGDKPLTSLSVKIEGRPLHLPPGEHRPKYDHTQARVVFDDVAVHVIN
How it was run: (§1)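 Substrate L-tyrosine (0.507 g/L stock in HCl/0.2 M phosphate buffer pH 6.8). Inhibitor stock 1 g/L in DMSO, replaced by DMSO for the reference. Mushroom tyrosinase (200 U/mL stock in 0.2 M phosphate buffer pH 6.8) added last. Incubated 37 °C for 30 min, absorbance read at 475 nm. Percent inhibition from blank-corrected absorbances; triplicate; ferulic acid as positive control.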

Tyrosinase = target: T2, Tyrosinase (Agaricus bisporus, UniProt O42713); assay: Inhibition of mushroom tyrosinase using […] as substrate measured after 30 mins; how it was run: as §1
T2 sequence (O42713 whole entry): T1 sequence (whole entry)

Structure (SMILES)	IC50 [1]	IC50 [2]	inhibition [3]	IC50 (Tyrosinase)
COc1cc(/C=C/C(=O)O)ccc1O [FERULATE]	–	35.7 µM	Active	–
O=C(O)/C=C/c1ccc(O)c(O)c1 [CAFFEIC ACID]	287 µM	27.6 µM	–	–
CCOC(=O)[C@H](CC(C)C)NC(=O)/C=C/c1ccc(OC(C)=O)c(OC)c1	–	> 500 µM	Active	–
CCOC(=O)[C@H](C)NC(=O)/C=C/c1ccc(OC(C)=O)c(OC)c1	–	482 µM	Active	–
O=C1O[C@H]([C@@H](O)CO)C(O)=C1O [ASCORBIC ACID]	1620 µM	80.9 µM	–	–
COc1cc(/C=C/C(=O)O)ccc1OC(C)=O	–	> 500 µM	Active	–
CCOC(=O)[C@@H](NC(=O)/C=C/c1ccc(OC(C)=O)c(OC)c1)C(C)C	–	> 500 µM	Active	–

Further lines, results first:

IC50 [1]	IC50 [2]	inhibition [3]	IC50 (Tyrosinase)	Structure (SMILES)
340 µM	18.6 µM	–	–	CCOC(=O)CNC(=O)/C=C/c1ccc(O)c(O)c1
411 µM	43.5 µM	–	–	CCOC(=O)[C@@H](NC(=O)/C=C/c1ccc(O)c(O)c1)[C@@H](C)CC
–	56.1 µM	Active	–	CCOC(=O)[C@H](CC(C)C)NC(=O)/C=C/c1ccc(O)c(OC)c1
292 µM	33.2 µM	–	> 29 µM	CCOC(=O)[C@H](Cc1ccccc1)NC(=O)/C=C/c1ccc(O)c(O)c1
373 µM	28.6 µM	–	–	CCOC(=O)[C@H](CC(C)C)NC(=O)/C=C/c1ccc(O)c(O)c1
–	59.6 µM	Active	–	CCOC(=O)[C@@H](NC(=O)/C=C/c1ccc(O)c(OC)c1)C(C)C
348 µM	19.6 µM	–	–	CCOC(=O)[C@@H](NC(=O)/C=C/c1ccc(O)c(O)c1)C(C)C
–	–	–	< 0.18 µM	CCOC(=O)[C@H](Cc1ccccc1)NC(=O)/C=C/c1ccc(O)c(OC)c1
–	46.4 µM	Active	–	CCOC(=O)[C@H](C)NC(=O)/C=C/c1ccc(O)c(OC)c1
214 µM	29.7 µM	–	–	CCOC(=O)[C@H](C)NC(=O)/C=C/c1ccc(O)c(O)c1
